Activity calls are given as the source filed them. No cut-off for these calls is given here.
Legend:
MCF7 = assay: Cytotoxicity of compound was tested against MCF-7 breast cancer cells; type: functional, cell-based; conditions: Homo sapiens
How it was run: (§1)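 MTT assay. Exponentially growing cells (1–2 × 10^3 per well) seeded day 0; graded compound concentrations added day 1; on day 4, MTT (1 mg/mL in DPBS) added for 4 h at 37 °C. 8226/S (RPMI 8226 myeloma) and doxorubicin-resistant, topoisomerase II-reduced 8226/DOX1V; MCF7 breast cells. Myeloma values are the mean ± SD of four experiments; IC50 in μM.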

[1] = target: T1, DNA polymerase I, thermostable (Thermus aquaticus, UniProt P19821); assay: Inhibition of Taq DNA polymerase
RPMI-8226 [2] = assay: Cytotoxicity of compound against 8226/S cells; type: functional, Homo sapiens; how it was run: as §1
RPMI-8226 [3] = assay: Cytotoxicity of compound against 8226/DOX1V cells; type: functional, Homo sapiens; how it was run: as §1
[4] = target: T2, DNA topoisomerase II (Homo sapiens) (UniProt P11388+Q02880); assay: Inhibition against decatenation activity of DNA topoisomerase II at a concentration of 100 uM; type: protein assay
How it was run: (§2)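 Human topoisomerase II (2 units) was then added for 30 min at 37 °C. Sarkosyl stop; products resolved on 1% agarose with ethidium bromide; decatenated kDNA quantified by densitometry.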

[5] = target: T1, DNA polymerase I, thermostable; assay: Inhibition of Taq DNA polymerase by TRAP assay
[6] = Ratio of cytotoxicity of DOX1V/S cells; type: functional
How it was run: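 Ratio of IC50 in 8226/DOX1V (doxorubicin-resistant, reduced topoisomerase II) to IC50 in parental 8226/S. Both IC50s come from a 3-day MTT assay, each the mean of four experiments.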

[7] = target: T2, DNA topoisomerase II (Homo sapiens); assay: Inhibition against decatenation activity of DNA topoisomerase II at a concentration of 3.2 uM; type: protein assay; how it was run: as §2

T1 sequence (P19821 whole entry): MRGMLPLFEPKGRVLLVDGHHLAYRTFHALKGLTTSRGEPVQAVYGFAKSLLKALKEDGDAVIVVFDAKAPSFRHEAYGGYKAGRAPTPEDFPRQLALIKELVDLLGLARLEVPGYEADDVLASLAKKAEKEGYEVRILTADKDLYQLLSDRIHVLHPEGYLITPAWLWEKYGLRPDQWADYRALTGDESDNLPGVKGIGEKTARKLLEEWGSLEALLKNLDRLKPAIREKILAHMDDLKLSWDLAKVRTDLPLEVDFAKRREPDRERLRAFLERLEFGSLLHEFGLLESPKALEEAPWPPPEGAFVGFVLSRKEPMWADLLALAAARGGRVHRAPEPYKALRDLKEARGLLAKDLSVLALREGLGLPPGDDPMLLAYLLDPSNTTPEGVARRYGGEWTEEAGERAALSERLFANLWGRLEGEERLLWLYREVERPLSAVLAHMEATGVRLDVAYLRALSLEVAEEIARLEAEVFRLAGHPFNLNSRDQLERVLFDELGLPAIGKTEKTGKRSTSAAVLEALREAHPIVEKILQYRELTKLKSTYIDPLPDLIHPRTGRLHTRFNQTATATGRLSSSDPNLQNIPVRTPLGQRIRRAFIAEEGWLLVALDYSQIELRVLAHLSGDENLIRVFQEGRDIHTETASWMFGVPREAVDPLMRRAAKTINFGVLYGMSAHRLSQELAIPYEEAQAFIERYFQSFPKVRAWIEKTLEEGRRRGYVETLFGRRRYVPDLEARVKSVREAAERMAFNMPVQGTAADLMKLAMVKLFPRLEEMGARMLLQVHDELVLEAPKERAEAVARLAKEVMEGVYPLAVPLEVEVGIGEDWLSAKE

Compound | IC50 [1] [µM] | inhibition [4] | IC50 [5] [µM] | inhibition [7] [%] | IC50 (MCF7) [µM] | Average (RPMI-8226 [2]) [µM] | Average (RPMI-8226 [3]) [µM] | Ratio [6]
N[C@@H]1CCN(c2c(F)cc3c(=O)c(C(=O)O)cn4c3c2Oc2cc3c(ccc5ccccc53)cc2-4)C1 | 2.4 | inactive |  |  | 4.3 | 5.46 | >10 | 
N[C@@H]1CCN(c2c(F)cc3c(=O)c(C(=O)O)cn4c3c2Oc2c-4ccc3c2ccc2ccccc23)C1 | 0.06 | inactive | 5.6 |  | 0.46 | 0.324 | 0.501 | 1.55
COc1cccc2c1C(=O)c1c(O)c3c(c(O)c1C2=O)C[C@@](O)(C(=O)CO)C[C@@H]3O[C@H]1C[C@H](N)[C@H](O)[C@H](C)O1 [DOXORUBICIN] |  |  |  |  |  | 0.037 | 0.32 | 8.65
N[C@H]1CCN(c2c(F)cc3c(=O)c(C(=O)O)cn4c3c2Oc2c-4ccc3c2ccc2ccccc23)C1 | 0.67 | inactive | 21 |  | 1.1 | 0.69 | 2.775 | 4.02

The next lines start with results.

IC50 [1] [µM] | inhibition [4] | IC50 [5] [µM] | inhibition [7] [%] | Compound | IC50 (MCF7) [µM] | Average (RPMI-8226 [2]) [µM] | Average (RPMI-8226 [3]) [µM] | Ratio [6]
5.7 | inactive |  |  | N[C@H]1CCN(c2c(F)cc3c(=O)c(C(=O)O)cn4c3c2Oc2cc3c(ccc5ccccc53)cc2-4)C1 | 14.2 | >10 | >10 | 
 |  |  | 50 | N[C@H]1CCN(c2c(F)cc3c(=O)c(C(=O)O)cn4c3c2Oc2ccccc2-4)C1 |  |  |  | 
